Reference: ChEMBL document CHEMBL4033622, “Synthesis and the interaction of 2-(1H-pyrazol-4-yl)-1H-imidazo[4,5-f][1,10]phenanthrolines with telomeric DNA as lung cancer inhibitors” (Eur J Med Chem, 2017)
Values belong to the molecule of their own block, whether it stands above or below them. Activity calls are given as the source filed them. The rule behind the calls is not given here.

Columns and labels:
A549 [1] = test: Cytotoxicity against human A549 cells assessed as cell growth inhibition at 10 uM after 36 hrs by CCK8 assay; assay type: functional, cell-based
A549 [2] = test: Cytotoxicity against human A549/ATCC cells after 48 hrs by sulforhodamine B assay; assay type: functional, cell-based; conditions: A549, 48 h
[3] = Selectivity index, ratio of IC50 for human MRC5 cells to IC50 for human A549 cells; assay type: functional
A549 [4] = test: Anti-migratory activity against human A549 cells assessed as […] at 0.05 uM after 48 hrs by wound healing assay relative to control; assay type: functional; conditions: A549, 48 h
How it was run: (§1)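 A549 monolayer seeded at 1 × 10⁵ cells/mL and grown 24 h, then scratched with a pipette tip. Compounds were added and cells kept 48 h in serum-free medium, then photographed. Migration distance was measured against lines fitted to the wound edges, with three points per plate. Inhibition (%) = (1 − D_drug/D_control) × 100. Mean ± SD of three independent experiments in triplicate.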

A549 [5] = test: Anti-migratory activity against human A549 cells assessed as […] at 0.2 uM after 48 hrs by wound healing assay relative to control; assay type: functional; conditions: A549, 48 h; how it was run: as §1
Homo sapiens [6] = species on record: Homo sapiens; test: Binding affinity to human telomeric 26 G-quadruplex DNA up to 20 uM after 24 hrs by SYBR gold staining based electrophoretic mobility shift assay
A549 [7] = test: Anti-migratory activity against human A549 cells assessed as […] at 0.1 uM after 48 hrs by wound healing assay relative to control; assay type: functional; conditions: A549, 48 h; how it was run: as §1
Homo sapiens [8] = species on record: Homo sapiens; test: Binding affinity to human telomeric 26 G-quadruplex DNA assessed as change in melting temperature at drug/DNA ratio of 1:10 by UV spectrophotometry (reference value: 39.34 degC)
A549 [9] = test: Cytotoxicity against human A549 cells after 36 hrs by CCK8 assay; assay type: functional, cell-based; conditions: A549, 36 h
MRC5 = test: Cytotoxicity against human MRC5 cells after 36 hrs by CCK8 assay; assay type: cell-based; conditions: MRC5, 36 h
Homo sapiens [10] = species on record: Homo sapiens; test: Binding affinity to human telomeric 26 double stranded DNA up to 40 uM after 24 hrs by SYBR gold staining based electrophoretic mobility shift assay
Homo sapiens [11] = species on record: Homo sapiens; test: Binding affinity to human telomeric 26 mutated DNA up to 40 uM after 24 hrs by SYGR gold staining based electrophoretic mobility shift assay
Homo sapiens [12] = species on record: Homo sapiens; test: Binding affinity to human telomeric 26 G-quadruplex DNA after 24 hrs by SYBR gold staining based electrophoretic mobility shift assay

Structure (SMILES): Cn1cc(-c2nc3c4cccnc4c4ncccc4c3[nH]2)c(-c2ccc(F)cc2)n1
- growth inhibition (GI) (A549 [1]): Active

Structure (SMILES): Oc1cn(-c2ccc(Cl)cc2)nc1-c1n[nH]c(=S)n1-c1ccc(F)cc1
- GI50 (A549 [2]): 13.2 µM

Structure (SMILES): Fc1ccc(-c2n[nH]cc2-c2nc3c4cccnc4c4ncccc4c3[nH]2)cc1
- growth inhibition (GI) (A549 [1]): Active

- Activity (Homo sapiens [6]): inactive
- ΔTm (Homo sapiens [8]): 13.5 °C
Structure (SMILES): Clc1ccc(-c2nn(Cc3ccccc3)cc2-c2nc3c4cccnc4c4ncccc4c3[nH]2)cc1
- Ratio IC50 [3]: 2
- inhibition of growth at 0.05 µM (A549 [4]): 24.7%
- inhibition of growth at 0.2 µM (A549 [5]): 94.4%
- inhibition of growth at 0.1 µM (A549 [7]): 54.2%
- growth inhibition (GI) (A549 [1]): Active
- IC50 (A549 [9]): 2.08 µM
- IC50 (MRC5): 4.17 µM

Structure (SMILES): Cn1cc(-c2nc3c4cccnc4c4ncccc4c3[nH]2)c(-c2ccc(Br)cc2)n1
- growth inhibition (GI) (A549 [1]): Active

Structure (SMILES): Cc1ccc(-c2nn(-c3ccc([N+](=O)[O-])cc3[N+](=O)[O-])cc2-c2nc3c4cccnc4c4ncccc4c3[nH]2)cc1
- growth inhibition (GI) (A549 [1]): Active

Structure (SMILES): Nc1ccc(-n2cc(-c3nc4c5cccnc5c5ncccc5c4[nH]3)c(-c3ccc(Br)cc3)n2)nn1
- growth inhibition (GI) (A549 [1]): Active

Structure (SMILES): O=[N+]([O-])c1ccc(-n2cc(-c3nc4c5cccnc5c5ncccc5c4[nH]3)c(-c3ccc(F)cc3)n2)c([N+](=O)[O-])c1
- growth inhibition (GI) (A549 [1]): Active

Structure (SMILES): Cn1cc(-c2nc3c4cccnc4c4ncccc4c3[nH]2)c(-c2ccc(Cl)cc2)n1
- growth inhibition (GI) (A549 [1]): Active

Structure (SMILES): Clc1ccc(-c2n[nH]cc2-c2nc3c4cccnc4c4ncccc4c3[nH]2)cc1
- growth inhibition (GI) (A549 [1]): Active

Structure (SMILES): CN(C)CCCn1cc(-c2nc3c4cccnc4c4ncccc4c3[nH]2)c(-c2ccc(Cl)cc2)n1
- growth inhibition (GI) (A549 [1]): Active

Structure (SMILES): O=[N+]([O-])c1ccc(-n2cc(-c3nc4c5cccnc5c5ncccc5c4[nH]3)c(-c3ccc(Br)cc3)n2)c([N+](=O)[O-])c1
- growth inhibition (GI) (A549 [1]): Active

Structure (SMILES): Brc1ccc(-c2n[nH]cc2-c2nc3c4cccnc4c4ncccc4c3[nH]2)cc1
- growth inhibition (GI) (A549 [1]): Active

Structure (SMILES): Cc1ccc(-c2n[nH]cc2-c2nc3c4cccnc4c4ncccc4c3[nH]2)cc1
- growth inhibition (GI) (A549 [1]): Active

- Activity (Homo sapiens [6]): inactive
- Activity (Homo sapiens [10]): inactive
- ΔTm (Homo sapiens [8]): 11 °C
- Activity (Homo sapiens [11]): inactive
Structure (SMILES): Brc1ccc(-c2nc3c4cccnc4c4ncccc4c3[nH]2)cc1
- Ratio IC50 [3]: 4.07
- inhibition of growth at 0.05 µM (A549 [4]): 16.1%
- inhibition of growth at 0.2 µM (A549 [5]): 56.1%
- inhibition of growth at 0.1 µM (A549 [7]): 23.7%
- growth inhibition (GI) (A549 [1]): Active
- IC50 (A549 [9]): 1.69 µM
- IC50 (MRC5): 6.88 µM

- Activity (Homo sapiens [6]): inactive
- ΔTm (Homo sapiens [8]): 16.3 °C
Structure (SMILES): Cc1ccc(-c2nn(Cc3ccccc3)cc2-c2nc3c4cccnc4c4ncccc4c3[nH]2)cc1
- Ratio IC50 [3]: 1.73
- inhibition of growth at 0.05 µM (A549 [4]): 16.3%
- inhibition of growth at 0.2 µM (A549 [5]): 85.8%
- inhibition of growth at 0.1 µM (A549 [7]): 54.6%
- growth inhibition (GI) (A549 [1]): Active
- IC50 (A549 [9]): 2.75 µM
- IC50 (MRC5): 4.76 µM

Structure (SMILES): O=[N+]([O-])c1ccc(-n2cc(-c3nc4c5cccnc5c5ncccc5c4[nH]3)c(-c3ccc(Cl)cc3)n2)c([N+](=O)[O-])c1
- growth inhibition (GI) (A549 [1]): Active

Structure (SMILES): Cc1ccc(-c2nn(CCCN(C)C)cc2-c2nc3c4cccnc4c4ncccc4c3[nH]2)cc1
- growth inhibition (GI) (A549 [1]): Active

Structure (SMILES): CN(C)CCCn1cc(-c2nc3c4cccnc4c4ncccc4c3[nH]2)c(-c2ccc(F)cc2)n1
- growth inhibition (GI) (A549 [1]): Active

Structure (SMILES): CN(C)CCCn1cc(-c2nc3c4cccnc4c4ncccc4c3[nH]2)c(-c2ccc(Br)cc2)n1
- growth inhibition (GI) (A549 [1]): Active

- Activity (Homo sapiens [6]): inactive
- ΔTm (Homo sapiens [8]): 12.4 °C
Structure (SMILES): Fc1ccc(-c2nn(Cc3ccccc3)cc2-c2nc3c4cccnc4c4ncccc4c3[nH]2)cc1
- Ratio IC50 [3]: 2.13
- inhibition of growth at 0.05 µM (A549 [4]): 34.5%
- inhibition of growth at 0.2 µM (A549 [5]): 93.3%
- inhibition of growth at 0.1 µM (A549 [7]): 86.6%
- growth inhibition (GI) (A549 [1]): Active
- IC50 (A549 [9]): 1.78 µM
- IC50 (MRC5): 3.8 µM

- Activity (Homo sapiens [12]): Dose-dependent effect
- Activity (Homo sapiens [6]): Active
- Activity (Homo sapiens [10]): inactive
- ΔTm (Homo sapiens [8]): 20.5 °C
- Activity (Homo sapiens [11]): inactive
Structure (SMILES): Brc1ccc(-c2nn(Cc3ccccc3)cc2-c2nc3c4cccnc4c4ncccc4c3[nH]2)cc1
- Ratio IC50 [3]: 2.58
- inhibition of growth at 0.05 µM (A549 [4]): 48.3%
- inhibition of growth at 0.2 µM (A549 [5]): 98.4%
- inhibition of growth at 0.1 µM (A549 [7]): 78.8%
- growth inhibition (GI) (A549 [1]): Active
- IC50 (A549 [9]): 1.48 µM
- IC50 (MRC5): 3.83 µM

Structure (SMILES): Cc1ccc(-c2nn(C)cc2-c2nc3c4cccnc4c4ncccc4c3[nH]2)cc1
- growth inhibition (GI) (A549 [1]): Active
